Experiments:
Type in all cases: functional
CCRF-CEM = experiment: Growth inhibition of human CCRF-CEM cells incubated for 48 hrs by sulforhodamine B assay
Summary of the method: (§1)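 NCI-60 screen. Compounds were dosed at five concentrations spanning 10^-4 to 10^-8 M for 48 h at 37 °C. Cells were TCA-fixed, stained with 0.4% SRB and read at 515 nm against time-zero and vehicle controls. GI50 is the concentration giving a 50% reduction in net protein increase.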

HL-60(TB) = experiment: Growth inhibition of human HL-60(TB) cells incubated for 48 hrs by sulforhodamine B assay; conditions: HL-60, 48 h
Summary of the method: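 Performed at NCI's 60-line screen. Cells grown in RPMI with 5% FBS and 2 mM L-glutamine, plated 5,000–40,000 cells/well and incubated 24 h at 37 °C before compound addition. DMSO stocks were diluted in medium with gentamicin, and five concentrations spanning 10^-4 to 10^-8 M were tested. Exposure was 48 h. Cells were fixed with TCA, stained with SRB, and read at 515 nm. GI50 taken from log dose-response curves as 50% reduction in net protein increase versus control.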

K562 = experiment: Growth inhibition of human K562 cells incubated for 48 hrs by sulforhodamine B assay; conditions: K562, 48 h; summary of the method: as §1
MOLT-4 = experiment: Growth inhibition of human MOLT4 cells incubated for 48 hrs by sulforhodamine B assay; conditions: MOLT-4, 48 h; summary of the method: as §1
RPMI-8226 = experiment: Growth inhibition of human RPMI8226 cells incubated for 48 hrs by sulforhodamine B assay; conditions: RPMI-8226, 48 h; summary of the method: as §1
A549 = experiment: Growth inhibition of human A549/ATCC cells incubated for 48 hrs by sulforhodamine B assay; conditions: A549, 48 h; summary of the method: as §1
HOP-92 = experiment: Growth inhibition of human HOP92 cells incubated for 48 hrs by sulforhodamine B assay; conditions: HOP-92, 48 h; summary of the method: as §1
NCI-H226 = experiment: Growth inhibition of human NCI-H226 cells incubated for 48 hrs by sulforhodamine B assay; conditions: NCI-H226, 48 h; summary of the method: as §1
NCI-H23 = experiment: Growth inhibition of human NCI-H23 cells incubated for 48 hrs by sulforhodamine B assay; conditions: NCI-H23, 48 h; summary of the method: as §1
NCI-H322M = experiment: Growth inhibition of human NCI-H322M cells incubated for 48 hrs by sulforhodamine B assay; summary of the method: as §1
NCI-H460 = experiment: Growth inhibition of human NCI-H460 cells incubated for 48 hrs by sulforhodamine B assay; conditions: NCI-H460, 48 h; summary of the method: as §1
NCI-H522 = experiment: Growth inhibition of human NCI-H522 cells incubated for 48 hrs by sulforhodamine B assay; conditions: NCI-H522, 48 h; summary of the method: as §1
HCC 2998 = experiment: Growth inhibition of human HCC2998 cells incubated for 48 hrs by sulforhodamine B assay; conditions: HCC 2998, 48 h; summary of the method: as §1
HCT-116 = experiment: Growth inhibition of human HCT116 cells incubated for 48 hrs by sulforhodamine B assay; conditions: HCT-116, 48 h; summary of the method: as §1
HCT-15 = experiment: Growth inhibition of human HCT15 cells incubated for 48 hrs by sulforhodamine B assay; conditions: HCT-15, 48 h; summary of the method: as §1
HT-29 = experiment: Growth inhibition of human HT-29 cells incubated for 48 hrs by sulforhodamine B assay; conditions: HT-29, 48 h; summary of the method: as §1
KM12 = experiment: Growth inhibition of human KM12 cells incubated for 48 hrs by sulforhodamine B assay; conditions: KM12, 48 h; summary of the method: as §1
SW-620 = experiment: Growth inhibition of human SW620 cells incubated for 48 hrs by sulforhodamine B assay; conditions: SW-620, 48 h
Summary of the method: (§2)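 NCI-60 screen run at NCI. Cells grown in RPMI medium with 5% FBS and 2 mM L-glutamine, plated at 5,000–40,000 cells/well, and preincubated 24 h at 37 °C. Time-zero plates were TCA-fixed. Compounds came from DMSO stocks and were tested at five concentrations from 10^-4 to 10^-8 M for 48 h. Cells were then TCA-fixed, stained with 0.4% SRB, and OD read at 515 nm. GI50 is the concentration giving a 50% reduction in net protein increase versus control.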

SF-268 = experiment: Growth inhibition of human SF268 cells incubated for 48 hrs by sulforhodamine B assay; conditions: SF-268, 48 h; summary of the method: as §1
SF-295 = experiment: Growth inhibition of human SF295 cells incubated for 48 hrs by sulforhodamine B assay; conditions: SF-295, 48 h; summary of the method: as §1
SF-539 = experiment: Growth inhibition of human SF539 cells incubated for 48 hrs by sulforhodamine B assay; conditions: SF-539, 48 h; summary of the method: as §1
SNB-19 = experiment: Growth inhibition of human SNB19 cells incubated for 48 hrs by sulforhodamine B assay; conditions: SNB-19, 48 h; summary of the method: as §2
U-251 = experiment: Growth inhibition of human U251 cells incubated for 48 hrs by sulforhodamine B assay; conditions: U-251, 48 h; summary of the method: as §2
LOX IMVI = experiment: Growth inhibition of human LOXIMVI cells incubated for 48 hrs by sulforhodamine B assay; summary of the method: as §1
Malme-3M = experiment: Growth inhibition of human MALME-3M cells incubated for 48 hrs by sulforhodamine B assay; summary of the method: as §1
SK-MEL-28 = experiment: Growth inhibition of human SK-MEL-28 cells incubated for 48 hrs by sulforhodamine B assay; conditions: SK-MEL-28, 48 h; summary of the method: as §1
UACC-257 = experiment: Growth inhibition of human UACC257 cells incubated for 48 hrs by sulforhodamine B assay; conditions: UACC-257, 48 h; summary of the method: as §2
UACC-62 = experiment: Growth inhibition of human UACC62 cells incubated for 48 hrs by sulforhodamine B assay; conditions: UACC-62, 48 h; summary of the method: as §2
OVCAR-5 = experiment: Growth inhibition of human OVCAR5 cells incubated for 48 hrs by sulforhodamine B assay; conditions: OVCAR-5, 48 h; summary of the method: as §1
OVCAR-8 = experiment: Growth inhibition of human OVCAR8 cells incubated for 48 hrs by sulforhodamine B assay; conditions: OVCAR-8, 48 h; summary of the method: as §1
NCI/ADR-RES = experiment: Growth inhibition of human NCI/ADR-RES cells incubated for 48 hrs by sulforhodamine B assay; summary of the method: as §1
A498 = experiment: Growth inhibition of human A498 cells incubated for 48 hrs by sulforhodamine B assay; conditions: A498, 48 h; summary of the method: as §1
RXF 393 = experiment: Growth inhibition of human RXF393 cells incubated for 48 hrs by sulforhodamine B assay; conditions: RXF 393, 48 h; summary of the method: as §1
SN12C = experiment: Growth inhibition of human SN12C cells incubated for 48 hrs by sulforhodamine B assay; summary of the method: as §1
UO-31 = experiment: Growth inhibition of human UO31 cells incubated for 48 hrs by sulforhodamine B assay; conditions: UO-31, 48 h; summary of the method: as §2
MCF7 = experiment: Growth inhibition of human MCF7 cells incubated for 48 hrs by sulforhodamine B assay; conditions: MCF7, 48 h; summary of the method: as §1
[1] = Cytotoxicity against human M9-ENL1 cells assessed as reduction in cell viability by trypan blue staining-based assay
Summary of the method: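 M9-ENL1 AML cells (MLL-ENL-transduced human blood cells) plated at 10^6 cells/mL in alpha-MEM with 5% human plasma, 20% FBS, SCF, IL-3, IL-7 and FLT3. Drug diluted from DMSO stock into PBS, final DMSO ≤0.5%. After 24 h exposure, dead cells assessed by trypan blue and by flow cytometry (Annexin V/PI or Annexin V/7-AAD). Viability normalized to vehicle; EC50 from dose-response curves; triplicate.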

Compound | GI50 (CCRF-CEM) | GI50 (HL-60(TB)) | GI50 (K562) | GI50 (MOLT-4) | GI50 (RPMI-8226) | GI50 (A549) | GI50 (HOP-92) | GI50 (NCI-H226) | GI50 (NCI-H23) | GI50 (NCI-H322M) | GI50 (NCI-H460) | GI50 (NCI-H522) | GI50 (HCC 2998) | GI50 (HCT-116) | GI50 (HCT-15) | GI50 (HT-29) | GI50 (KM12) | GI50 (SW-620) | GI50 (SF-268) | GI50 (SF-295) | also measured
C=C1C(=O)O[C@@H]2[C@H]3O[C@]3(C)CC/C=C(/COC(=O)/C=C/c3c[nH]c4ccccc34)CC[C@@H]12 | 70 nM | 250 nM | 270 nM | 300 nM | 30 nM | 1270 nM | 150 nM | 230 nM | 1250 nM | 1730 nM | 1010 nM | 180 nM | 270 nM | 180 nM | 180 nM | 190 nM | 400 nM | 180 nM | 220 nM | 1620 nM | GI50 (SF-539): 260 nM; GI50 (SNB-19): 640 nM; GI50 (U-251): 210 nM; GI50 (LOX IMVI): 50 nM; GI50 (Malme-3M): 280 nM; GI50 (SK-MEL-28): 330 nM; GI50 (UACC-257): 350 nM; GI50 (UACC-62): 170 nM; GI50 (OVCAR-5): 310 nM; GI50 (OVCAR-8): 190 nM; GI50 (NCI/ADR-RES): 350 nM; GI50 (A498): 270 nM; GI50 (RXF 393): 170 nM; GI50 (SN12C): 190 nM; GI50 (UO-31): 150 nM; GI50 (MCF7): 220 nM; EC50 [1]: 700 nM
C=C1C(=O)O[C@@H]2[C@H]3O[C@]3(C)CC/C=C(/COC(=O)c3cc4cc(Cl)ccc4[nH]3)CC[C@@H]12 | 390 nM | 440 nM | 1140 nM | 550 nM | 810 nM | 1690 nM | 1250 nM | 1800 nM | 1630 nM | 4000 nM | 1720 nM | 1590 nM | 1400 nM | 700 nM | 1000 nM | 1330 nM | 2150 nM | 1400 nM | 1440 nM | 3180 nM | GI50 (SF-539): 1440 nM; GI50 (SNB-19): 2910 nM; GI50 (U-251): 1750 nM; GI50 (LOX IMVI): 810 nM; GI50 (Malme-3M): 1630 nM; GI50 (SK-MEL-28): 1580 nM; GI50 (UACC-257): 1700 nM; GI50 (UACC-62): 1670 nM; GI50 (OVCAR-5): 1530 nM; GI50 (OVCAR-8): 1340 nM; GI50 (NCI/ADR-RES): 1450 nM; GI50 (A498): 2650 nM; GI50 (RXF 393): 1380 nM; GI50 (SN12C): 1700 nM; GI50 (UO-31): 1210 nM; GI50 (MCF7): 860 nM; EC50 [1]: 3800 nM
C=C1C(=O)O[C@@H]2[C@H]3O[C@]3(C)CC/C=C(/COC(=O)c3c[nH]c4ccccc34)CC[C@@H]12 | 50 nM | 270 nM | 270 nM | 280 nM | 40 nM | 1500 nM | 160 nM | 440 nM | 1630 nM | 1850 nM | 1100 nM | 190 nM | 320 nM | 190 nM | 250 nM | 240 nM | 470 nM | 230 nM | 290 nM | 1940 nM | GI50 (SF-539): 260 nM; GI50 (SNB-19): 1300 nM; GI50 (U-251): 610 nM; GI50 (LOX IMVI): 40 nM; GI50 (Malme-3M): 320 nM; GI50 (SK-MEL-28): 360 nM; GI50 (UACC-257): 360 nM; GI50 (UACC-62): 180 nM; GI50 (OVCAR-5): 400 nM; GI50 (OVCAR-8): 280 nM; GI50 (NCI/ADR-RES): 390 nM; GI50 (A498): 260 nM; GI50 (RXF 393): 190 nM; GI50 (SN12C): 230 nM; GI50 (UO-31): 160 nM; GI50 (MCF7): 260 nM; EC50 [1]: 1900 nM
